Measurements as given in PMC3057505 (Journal of medicinal chemistry, 2010).
“Also recorded” adds a separate entry of the source.

Experiments:
[1] = system: Aβ plaques in human AD brain sections; test: Fluorescence staining of human AD brain sections; format: binding; details: 50 μM, 30 min, 9:1 PBS:EtOH, frozen sections 10 μm
Procedure, shortened: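 Frozen 10 μm sections of human AD brain and age-matched control brain. Stained 30 min with 50 μM test compound in 9:1 PBS/EtOH, made by diluting a DMSO stock to 0.50 mM in EtOH and then into PBS/EtOH. Washed in turn with 75% aqueous EtOH, 95% EtOH and xylene. Plaque staining was read by fluorescence microscopy.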

Aβ plaques [2] = test: In vivo BBB delivery to Aβ plaque-bearing PDAPP mouse brain; design: species or system PDAPP transgenic mice; details: single 50 mg/kg IP, ten-month-old PDAPP mice, sacrificed 48 h after injection
Procedure, shortened: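 Ten-month-old PDAPP transgenic mice received a single ip dose of 50 mg/kg test compound, with vehicle-only controls (10% DMSO/PBS). At 48 h they were killed by transcardial perfusion with 4% PFA in PBS. Brains were cryoprotected, frozen, sectioned, postfixed 5 min in 4% PFA, washed in PBS and mounted. Plaque fluorescence was imaged in hippocampal CA1 and dentate gyrus at 10× and 40×.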

[3] = DPPH free radical scavenging assay; format: physicochemical; details: for DPPH free radical scavenging activity relative to quercetin: vs quercetin IC50 = 1.3 ± 1.1 μM; for fold less potent than quercetin in DPPH free radical scavenging: p < 0.05 vs quercetin
[4] = biological target: aggregated amyloid peptide Aβ1-40 (Homo sapiens, UniProt P05067); test: In vitro Aβ1-40 binding affinity by fluorescence titration; details: for decrease in Aβ binding affinity: compared to 4; for fold weaker Aβ binding affinity compared to 4: ratio of Kd vs compound 4
Aβ plaques [5] = format: binding, APP/PS1 transgenic mouse
Procedure, shortened: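 Brains from 11-month-old APP/PS1 mice (Tg2576 APP Swedish × M146L PS1 line) were perfused with 4% paraformaldehyde, cryoprotected in 20% sucrose and cut into 10 μm frozen sections, three per dilution point. Sections were stained 30 min with 50 μM test compound in 9:1 PBS/EtOH, then washed in 75% EtOH, 95% EtOH and xylene. S/N was taken as plaque fluorescence over background tissue.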

Aβ plaques [6] = details: APP or APP/PS1 mice; cited from earlier work

aggregated amyloid peptide Aβ1-40, sequence (P05067 672-711 limits assumed): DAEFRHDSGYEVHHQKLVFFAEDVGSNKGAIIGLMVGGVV

With Oc1ccc(/C=C/c2ccc(/C=C/c3ccc(O)cc3)cc2)cc1 [Compound 4, (E,E)-1,4-bis(4-hydroxystyryl)benzene] the “staining of Aβ plaques in human AD brain sections” value (“staining of Aβ plaques” below) [1] was “bind specifically to Aβ plaques in human brain sections”, the “BBB crossing and Aβ plaque binding in vivo” value (Aβ plaques [2]; 50 mg/kg) was “crossed the BBB and bound to Aβ plaques in vivo; also recorded: crossed the blood-brain-barrier and bound to Aβ plaques in vivo” and the “DPPH free radical scavenging activity relative to quercetin” value [3] was “no less effective than quercetin”.
With Oc1ccc(/C=C/c2cccc(/C=C/c3ccc(O)cc3)c2)cc1 [Compound 6, (E,E)-1,3-bis(4-hydroxystyryl)benzene] the “decrease in Aβ binding affinity” value [4] was “two order of magnitude decrease” and the “DPPH free radical scavenging activity relative to quercetin” value [3] was “no less effective than quercetin”.
In the case of Oc1ccc(/C=C/c2ccccc2/C=C/c2ccc(O)cc2)cc1 [Compound 7, (E,E)-1,2-bis(4-hydroxystyryl)benzene], the “decrease in Aβ binding affinity” value [4] is reported as “two order of magnitude decrease” and the “fold less potent than quercetin in DPPH free radical scavenging” value [3] is reported as 3 to 7 fold.
With Oc1cccc(/C=C/c2ccc(/C=C/c3cccc(O)c3)cc2)c1 [Compound 8, (E,E)-1,4-bis(3-hydroxystyryl)benzene] the “staining of Aβ plaques” value [1] was “bind specifically to Aβ plaques in human brain sections” and the “BBB crossing and Aβ plaque binding in vivo” value (Aβ plaques [2]; 50 mg/kg) was “crossed the BBB and bound to Aβ plaques in vivo; also recorded: crossed the blood-brain-barrier and bound to Aβ plaques in vivo”.
For Oc1ccccc1/C=C/c1ccc(/C=C/c2ccccc2O)cc1 [Compound 9, (E,E)-1,4-bis(2-hydroxystyryl)benzene], the “fold weaker Aβ binding affinity compared to 4” value [4] was 84 fold, the “fold less potent than quercetin in DPPH free radical scavenging” value [3] was 3 to 7 fold and the “Aβ binding specificity” value (Aβ plaques [5]; APP/PS1 mouse brain sections) was “good binding specificity”.
For Oc1cc(O)cc(/C=C/c2ccc(/C=C/c3cc(O)cc(O)c3)cc2)c1 [Compound 10, (E,E)-1,4-bis(3,5-dihydroxystyryl)benzene], the “staining of Aβ plaques” value [1] was “bind specifically to Aβ plaques in human brain sections”, the “fold weaker Aβ binding affinity compared to 4” value [4] was 17 to 27 fold and the “BBB crossing and Aβ plaque binding in vivo” value (Aβ plaques [2]) was “crossed the BBB and bound to Aβ plaques in vivo”. The “fold less potent than quercetin in DPPH free radical scavenging” value [3] was 3 to 7 fold.
In the case of Oc1ccc(/C=C/c2ccc(/C=C/c3ccccc3)cc2)cc1 [Compound 11, (E,E)-1-styryl-4-(4-hydroxystyryl)benzene], the “fold weaker Aβ binding affinity compared to 4” value [4] is reported as 16 fold.
In the case of Oc1ccc(/C=C/c2ccc(/C=C/c3cccc(O)c3)cc2)cc1 [Compound 12, (E,E)-1-(4-hydroxystyryl)-4-(3-hydroxystyryl)benzene], the “fold weaker Aβ binding affinity compared to 4” value [4] is reported as 370 fold, the “fold weaker Aβ binding affinity compared to 8” value ([4]; ratio of Kd vs compound 8) is reported as 660 fold and the “DPPH free radical scavenging activity relative to quercetin” value [3] is reported as “no less effective than quercetin”.
In the case of Oc1ccc(/C=C/c2ccc(/C=C/c3ccc(O)c(O)c3)cc2)cc1 [Compound 13, (E,E)-1-(4-hydroxystyryl)-4-(3,4-dihydroxystyryl)benzene], the “fold weaker Aβ binding affinity compared to 4” value [4] is reported as 17 to 27 fold.
In the case of Oc1ccc(/C=C/c2ccc(/C=C/c3cc(O)cc(O)c3)cc2)cc1 [Compound 14, (E,E)-1-(4-hydroxystyryl)-4-(3,5-dihydroxystyryl)benzene], the “fold weaker Aβ binding affinity compared to 4” value [4] is reported as 17 to 27 fold and the “fold less potent than quercetin in DPPH free radical scavenging” value [3] is reported as 3 to 7 fold.
With Oc1cccc(/C=C/c2ccc(/C=C/c3ccc(O)c(O)c3)cc2)c1 [Compound 15, (E,E)-1-(3-hydroxystyryl)-4-(3,4-dihydroxystyryl)benzene] the “fold less potent than quercetin in DPPH free radical scavenging” value [3] was 3 to 7 fold.
In the case of Oc1ccc(/C=C/c2ccc(O)cc2)cc1 [Compound 16], the “decrease in Aβ binding affinity” value [4] is reported as “three orders of magnitude weaker” and the “DPPH free radical scavenging activity relative to quercetin” value [3] is reported as “no less effective than quercetin”.
With Oc1ccc(C#Cc2ccc(C#Cc3ccc(O)cc3)cc2)cc1 [Compound 17] the “fold weaker Aβ binding affinity compared to 4” value [4] was 6 fold and the “fold loss in specificity compared to 4” value (Aβ plaques [5]; ratio of S/N vs compound 4) was 2.4 fold.
In the case of O=C(O)c1cc(/C=C/c2ccc(/C=C/c3ccc(O)c(C(=O)O)c3)cc2)ccc1O [Compound X-34], the “BBB penetration and binding to Aβ plaques” value (Aβ plaques [6]) is given as “penetrate the blood – brain barrier (BBB) and bind to Aβ plaques”.
For O=C(O)c1cc(/C=C/c2ccc(/C=C/c3ccc(O)c(C(=O)O)c3)c(F)c2)ccc1O [FSB], the “BBB penetration and binding to Aβ plaques” value (Aβ plaques [6]) is given as “penetrate the blood – brain barrier (BBB) and bind to Aβ plaques”.
